Data set [1] can be described thus: Volume of distribution at steady state in rat at 1 mg/kg, iv. It is filed as ADME, organism-based. Set-up: dose 1 mg/kg, route intravenous. Conditions: in vivo, read-out: Vdss. Put shortly:
(§1)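 Fasted male rats (n = 3) received 1 mg/kg iv or 10 mg/kg po. Jugular vein blood was drawn with a heparinized syringe at pre-dose and 2 (iv only), 5, 15 and 30 min, and 1, 2, 4, 6 and 8 h. Plasma was obtained by centrifugation at 4 °C and stored at −80 °C. AUC, Cmax, T1/2, Vss and CL came from the plasma concentration–time course. BA was derived from dose-normalized AUCpo/AUCiv.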

Data set [2] deals with T1, Prostaglandin D2 receptor (Mus musculus, UniProt P70263).
T1 sequence (P70263 whole entry): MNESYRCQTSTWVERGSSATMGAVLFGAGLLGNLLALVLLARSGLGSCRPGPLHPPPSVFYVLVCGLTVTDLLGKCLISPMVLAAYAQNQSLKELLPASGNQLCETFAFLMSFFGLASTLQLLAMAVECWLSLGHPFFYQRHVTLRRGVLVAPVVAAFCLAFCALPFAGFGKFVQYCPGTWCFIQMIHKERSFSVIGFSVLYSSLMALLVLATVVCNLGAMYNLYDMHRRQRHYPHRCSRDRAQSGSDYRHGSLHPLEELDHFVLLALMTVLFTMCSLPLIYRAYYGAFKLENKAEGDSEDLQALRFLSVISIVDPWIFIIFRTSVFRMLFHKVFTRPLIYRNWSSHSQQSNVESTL
In words: Antagonist activity at mouse prostanoid DP receptor expressed in CHO cells assessed as inhibition of PGD2-induced intracellular cAMP production. The data set is classed as functional, cell-based. Put shortly: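 CHO-mDP cells were seeded at 1×10^5 cells/well and grown 2 days. They were preincubated about 10 min at 37 °C in MEM with 2 µM diclofenac, then about 10 min in MEM with 0.1% BSA, 1 mM IBMX and 2 µM diclofenac. Test compounds at various concentrations plus 10 nM PGD2 were then added for 10 min at 37 °C. Reactions were stopped with 10% TCA, extracted with tri-n-octylamine/chloroform, and cAMP was measured by EIA.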
(cAMP levels reflect the balance of adenylyl cyclase and phosphodiesterase activity.)

In data set [3] the target is Prostaglandin E2 receptor EP4 subtype (Mus musculus, UniProt P32240). The experiment in a line: Displacement of [3H]PGE2 from mouse prostaglandin EP4 receptor expressed in CHO cells after 60 mins by liquid scintillation counting. It is filed as cell-based. The essentials:
(§2)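 Membranes came from CHO cells stably expressing mEP1, EP2, EP3 or EP4. They were incubated with 2.5 nM [3H]PGE2 and graded test concentrations in 10 mM KH2PO4–KOH (1 mM EDTA, 10 mM MgCl2, 100 mM NaCl, pH 6.0) at room temperature, 20 min for EP1 and 60 min for EP2–4. Reactions were filtered on GF/B, washed with ice-cold buffer, and counted by scintillation. IC50 came by regression, with Ki via Cheng–Prusoff.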
(In general: Displacement assays read how much labelled ligand stays bound in the presence of the test substance.)

A further data set concerns the target Prostacyclin receptor (Homo sapiens, UniProt P43119). In words: Displacement of [3H]Iloprost from human prostanoid IP receptor expressed in CHO cells after 30 mins by liquid scintillation counting.
In data set [4] the target is Prostaglandin E2 receptor EP2 subtype (Mus musculus, UniProt Q62053). In words: Displacement of [3H]PGE2 from mouse prostaglandin EP2 receptor expressed in CHO cells after 60 mins by liquid scintillation counting. The data set is classed as cell-based. Put shortly: as §2
Data set [5] in a line: Cmax in rat at 10 mg/kg, po. It is filed as ADME, organism-based. Set-up: dose 10 mg/kg, route oral. Conditions: in vivo. The essentials: as §1
In data set [6] the target is T2, Prostaglandin E2 receptor EP1 subtype (Mus musculus, UniProt P35375).
T2 sequence (P35375 whole entry): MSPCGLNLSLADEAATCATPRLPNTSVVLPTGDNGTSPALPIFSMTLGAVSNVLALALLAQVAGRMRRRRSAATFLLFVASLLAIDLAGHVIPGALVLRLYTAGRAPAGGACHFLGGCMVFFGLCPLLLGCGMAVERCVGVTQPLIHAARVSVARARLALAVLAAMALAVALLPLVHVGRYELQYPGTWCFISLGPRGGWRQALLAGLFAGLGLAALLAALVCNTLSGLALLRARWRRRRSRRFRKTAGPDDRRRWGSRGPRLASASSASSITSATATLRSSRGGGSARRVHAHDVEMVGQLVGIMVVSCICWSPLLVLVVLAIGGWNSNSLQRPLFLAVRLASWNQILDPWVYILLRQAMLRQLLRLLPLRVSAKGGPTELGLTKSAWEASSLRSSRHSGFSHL
The experiment in a line: Displacement of [3H]PGE2 from mouse prostaglandin EP1 receptor expressed in CHO cells after 20 mins by liquid scintillation counting.

Data set [7] addresses T3, Prostaglandin E2 receptor EP3 subtype (Mus musculus, UniProt P30557).
T3 sequence (P30557 whole entry): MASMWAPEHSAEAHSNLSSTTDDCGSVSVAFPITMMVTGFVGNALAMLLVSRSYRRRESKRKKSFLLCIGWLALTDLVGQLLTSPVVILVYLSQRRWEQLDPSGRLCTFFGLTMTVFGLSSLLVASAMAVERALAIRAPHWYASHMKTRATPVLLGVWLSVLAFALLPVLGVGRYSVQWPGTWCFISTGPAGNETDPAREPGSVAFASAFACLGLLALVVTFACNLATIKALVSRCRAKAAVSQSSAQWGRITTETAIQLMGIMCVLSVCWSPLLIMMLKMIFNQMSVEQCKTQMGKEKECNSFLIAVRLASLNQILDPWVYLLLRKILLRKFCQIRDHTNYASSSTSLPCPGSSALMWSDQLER
In words: Displacement of [3H]PGE2 from mouse prostaglandin EP3alpha receptor expressed in CHO cells after 60 mins by liquid scintillation counting. It is filed as cell-based. Put shortly: as §2

Data set [8] is described as follows: Half life in rat at 1 mg/kg, iv. It is filed as ADME, organism-based. More on the design: dose 1 mg/kg, route intravenous. Conditions: in vivo. Put shortly: as §1
Data set [9] can be described thus: AUC (infinity) in rat at 1 mg/kg, iv. It is filed as ADME, organism-based. More on the design: time infinity, dose 1 mg/kg, route intravenous. The settings on record: plasma. The essentials:
as §1

The nature of data set [10]: Oral bioavailability in rat at 10 mg/kg. It is filed as ADME, organism-based. The settings on record: in vivo. Put shortly:
as §1

The nature of data set [11]: Total clearance in rat at 1 mg/kg, iv. The settings on record: in vivo. Set-up: dose 1 mg/kg, route intravenous. It is filed as ADME, organism-based. Put shortly:
as §1

Data set [12] concerns the target T1, Prostaglandin D2 receptor. The experiment in a line: Displacement of [3H]PGD2 from mouse prostanoid DP receptor expressed in CHO cells after 20 mins by liquid scintillation counting.
A short description of data set [13]: AUC (infinity) in rat at 10 mg/kg, po. The settings on record: plasma. Set-up: time infinity, dose 10 mg/kg, route oral. The data set is classed as ADME, organism-based. The essentials:
as §1

Data set [14] is described as follows: Half life in rat at 10 mg/kg, po. It is filed as ADME, organism-based. More on the design: dose 10 mg/kg, route oral. The settings on record: in vivo. The essentials:
as §1

Data set [15] in a line: AUClast in rat at 1 mg/kg, iv. It is filed as ADME, organism-based. Set-up: time 0 - last, dose 1 mg/kg, route intravenous. The settings on record: plasma. Put shortly: as §1
Data set [16] concerns the target Prostaglandin F2-alpha receptor (Mus musculus, UniProt P43117). In words: Displacement of [3H]PGF2alpha from mouse prostanoid FP receptor expressed in CHO cells after 60 mins by liquid scintillation counting. The data set is classed as cell-based. The essentials: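 CHO-mFP membranes were incubated with 2.5 nM [3H]PGF2α and varied test concentrations in 10 mM KH2PO4–KOH, 1 mM EDTA, 10 mM MgCl2, 100 mM NaCl, pH 6.0, for 60 min at room temperature. Samples were then filtered on GF/B, washed with ice-cold phosphate/NaCl buffer, and counted by scintillation. IC50 came from the regression curve, and Ki = IC50/(1+[L]/Kd).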

Data set [17] can be described thus: AUClast in rat at 10 mg/kg, po. The settings on record: plasma. More on the design: dose 10 mg/kg, route oral, time 0 - last. The data set is classed as ADME, organism-based. The essentials:
as §1

Another data set deals with T4, Thromboxane A2 receptor (Homo sapiens, UniProt P21731).
T4 sequence (P21731 whole entry): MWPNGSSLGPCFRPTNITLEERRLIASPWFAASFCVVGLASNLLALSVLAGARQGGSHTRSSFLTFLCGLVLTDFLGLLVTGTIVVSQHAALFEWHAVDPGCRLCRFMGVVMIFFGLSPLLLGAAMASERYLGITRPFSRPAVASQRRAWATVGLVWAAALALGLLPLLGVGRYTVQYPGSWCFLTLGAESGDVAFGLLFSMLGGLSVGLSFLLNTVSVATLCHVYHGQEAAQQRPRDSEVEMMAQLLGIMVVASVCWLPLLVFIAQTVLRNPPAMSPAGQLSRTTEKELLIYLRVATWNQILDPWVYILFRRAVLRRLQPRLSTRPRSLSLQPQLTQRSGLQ
The experiment in a line: Displacement of [3H]-SQ29548 from human prostanoid TP receptor expressed in CHO cells after 30 mins by liquid scintillation counting.

Data set [18] deals with T2, Prostaglandin E2 receptor EP1 subtype. In words: Displacement of [3H]PGE2 from mouse prostaglandin EP1 receptor expressed in CHO cells after 60 mins by liquid scintillation counting. It is filed as cell-based.

Structures are written as SMILES.

Chain of Prostacyclin receptor (P43119 whole entry): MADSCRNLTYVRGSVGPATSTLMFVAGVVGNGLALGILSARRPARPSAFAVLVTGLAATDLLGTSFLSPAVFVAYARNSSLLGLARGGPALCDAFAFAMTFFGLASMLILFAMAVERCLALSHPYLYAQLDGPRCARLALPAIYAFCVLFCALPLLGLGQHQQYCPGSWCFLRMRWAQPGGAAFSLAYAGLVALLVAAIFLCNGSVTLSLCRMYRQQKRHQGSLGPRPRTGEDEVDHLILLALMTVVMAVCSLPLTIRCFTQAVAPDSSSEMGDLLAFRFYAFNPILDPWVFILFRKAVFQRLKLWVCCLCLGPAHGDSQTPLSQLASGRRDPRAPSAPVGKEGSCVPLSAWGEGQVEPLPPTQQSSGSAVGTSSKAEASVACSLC
Chain of Prostaglandin E2 receptor EP4 subtype (P32240 whole entry): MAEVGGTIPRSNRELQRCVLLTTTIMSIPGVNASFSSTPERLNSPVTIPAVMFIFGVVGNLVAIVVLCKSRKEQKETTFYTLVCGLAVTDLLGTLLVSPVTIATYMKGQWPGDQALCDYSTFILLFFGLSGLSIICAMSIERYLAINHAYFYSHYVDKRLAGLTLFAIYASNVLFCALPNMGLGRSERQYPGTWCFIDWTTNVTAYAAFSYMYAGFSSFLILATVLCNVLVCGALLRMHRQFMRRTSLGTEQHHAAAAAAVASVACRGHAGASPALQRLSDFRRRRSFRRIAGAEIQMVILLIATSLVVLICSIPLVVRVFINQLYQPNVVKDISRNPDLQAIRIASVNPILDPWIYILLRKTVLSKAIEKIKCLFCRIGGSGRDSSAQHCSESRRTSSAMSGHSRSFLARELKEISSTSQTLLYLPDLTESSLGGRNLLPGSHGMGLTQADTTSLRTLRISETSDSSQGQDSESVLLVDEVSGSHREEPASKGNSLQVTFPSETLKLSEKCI
Chain of Prostaglandin E2 receptor EP2 subtype (Q62053 whole entry): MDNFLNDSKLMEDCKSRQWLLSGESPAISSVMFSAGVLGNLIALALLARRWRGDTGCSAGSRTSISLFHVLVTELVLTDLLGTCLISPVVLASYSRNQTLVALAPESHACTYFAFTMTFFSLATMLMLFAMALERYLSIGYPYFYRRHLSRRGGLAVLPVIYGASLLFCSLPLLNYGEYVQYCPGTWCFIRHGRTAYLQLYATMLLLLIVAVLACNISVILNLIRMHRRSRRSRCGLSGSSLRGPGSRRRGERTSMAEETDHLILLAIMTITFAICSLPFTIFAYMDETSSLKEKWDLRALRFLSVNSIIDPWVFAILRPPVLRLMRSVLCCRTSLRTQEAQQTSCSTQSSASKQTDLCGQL
Chain of Prostaglandin F2-alpha receptor (P43117 whole entry): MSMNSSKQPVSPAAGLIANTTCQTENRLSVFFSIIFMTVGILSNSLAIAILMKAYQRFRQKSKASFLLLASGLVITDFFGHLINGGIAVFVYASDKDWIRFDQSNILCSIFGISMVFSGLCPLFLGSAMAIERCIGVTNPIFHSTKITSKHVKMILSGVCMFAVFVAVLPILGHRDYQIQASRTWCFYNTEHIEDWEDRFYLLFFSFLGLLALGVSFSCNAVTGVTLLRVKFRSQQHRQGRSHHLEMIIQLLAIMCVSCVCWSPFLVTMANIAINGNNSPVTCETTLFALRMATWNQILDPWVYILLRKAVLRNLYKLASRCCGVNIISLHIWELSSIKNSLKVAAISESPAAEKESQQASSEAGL

`CN1C[C@@H](COc2ccc(C(=O)Nc3cccc(CC(=O)O)c3)cc2)Oc2ccccc21`: the Vd in data set [1] turned out to be 0.22 L/kg. The half-maximal inhibitory concentration (IC50) – broadly, the concentration needed to halve the response being measured – in data set [2] was 220 nM. For the same molecule, the inhibitory constant (Ki) (in general, the dissociation constant of the complex between target and ligand, obtained from inhibition or displacement) is more than 10000 nM in [3]; 6400 nM at Prostacyclin receptor; 520 nM in [4]; 2100 nM in data set [6]; more than 10000 nM in data set [7]; 310 nM in [12]. Further, in data set [5], the Cmax (usually the peak of the concentration-time curve) was found to be 4900 ng/mL. The half-life (commonly the time in which the quantity being followed falls by half) in [8] was 0.27 h; in data set [14] it was 1.8 h. Besides, the AUC(0-inf) (commonly total exposure, with the tail of the curve extrapolated) in data set [9] was found to be 670 ng·h/mL; in data set [13], 8000 ng·h/mL. In data set [10], the bioavailability came to 119%. Also, the clearance (in general, a measure of how efficiently the substance is removed, as volume per time) in data set [11] worked out at 25 mL/min/kg.
Regarding `Cc1ccc(CC(=O)O)cc1NC(=O)c1ccc(OC[C@@H]2CN(C)c3ccccc3O2)cc1C`, the results for the AUC(0-t) in data set [15] and in data set [17] were 4600 ng·h/mL and 28800 ng·h/mL, respectively. Besides, the Vd in data set [1] came to 0.61 L/kg. Besides, the IC50 in data set [2] is 4.6 nM. Further, the inhibitory constant (Ki) in data set [16] was more than 10000 nM; in data set [3], more than 10000 nM; at Prostacyclin receptor, 2600 nM; in [4], 170 nM; in [6] it was more than 10000 nM; in data set [7], more than 10000 nM. Moreover, the Ki was more than 10000 nM on Thromboxane A2 receptor and 31 nM in data set [12]. This molecule also had a Cmax in data set [5] of 8700 ng/mL. Also, the half-life in [8] is 3.1 h; in [14] it was 5.2 h. In addition, in data set [10], the bioavailability was 62%. Besides, the clearance in [11] stood at 3.3 mL/min/kg.
Take `CN1C[C@@H](COc2ccc(C(=O)Nc3cc(CC(=O)O)ccc3F)c(Cl)c2)Oc2ccccc21`: in data set [2], the IC50 was found to be 7.4 nM. Further, the Ki was more than 10000 nM in data set [16]; more than 10000 nM in data set [3]; more than 10000 nM on Prostacyclin receptor; 22 nM in [4]; more than 10000 nM in data set [7]; more than 10000 nM at Thromboxane A2 receptor. For the same molecule, the Ki in data set [12] is 17 nM; in data set [18], more than 10000 nM.

These data come from ChEMBL document CHEMBL1817571, “Design and synthesis of new prostaglandin D₂ receptor antagonists” (Bioorg Med Chem, 2011).
